Laboratory results reported in ChEMBL document CHEMBL1124780, “Phenyl selenones: alkyl transfer by selenium-carbon bond cleavage” (J Med Chem, 1990).
Values belong to the compound of their own block, whether it stands above or below them.

What was measured:
L1210 = assay: In vitro growth inhibition against L1210 murine leukemia cells; assay type: functional, cell-based; conditions: Mus musculus
In short: (§1)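 Cells were exposed to drug in vitro for 48 h (L1210 murine leukemia; CCRF-CEM human lymphoblast). The value is the drug concentration giving 50% growth inhibition.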

[1] = Half-life after NBP alkylation; assay type: ADME
In short: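 NBP alkylation at 37 °C in aqueous acetone (52.2:47.8, v/v) with 40.6 mM NBP (pseudo-first-order excess), 17.4 mM Tris-HCl pH 7.4, and 0.087 or 0.174 mM alkylating agent. First-order rate constants were taken from plots of log(percent remaining alkylating species) vs time. Adduct was read at 560 nm after triethylamine alkalization.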

[2] = Pseudo first order rate constant of NBP alkylation was determined at 37 degree Centigrade; assay type: ADME
In short: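 Alkylating agent (0.087 or 0.174 mM) reacted at 37 °C with 4-(4-nitrobenzyl)pyridine (40.6 mM, pseudo-first-order excess). Medium was aqueous acetone (52.2:47.8 v/v) with 17.4 mM Tris-HCl, pH 7.4. k' was taken from plots of log(% remaining alkylating species) vs time.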

CCRF-CEM [3] = assay: In vitro growth inhibition against CCRF-CEM human lymphoblast cells; assay type: functional, cell-based; in short: as §1
OM-1 = assay: In vitro cytotoxicity was determined against OM-1 human colon tumor cell line using BACTEC screen; assay type: functional, cell-based
K562 = assay: In vitro cytotoxicity was determined against K-562 human leukemia cell line using NCI screen; assay type: functional, cell-based
COLO 320 [4] = assay: In vitro cytotoxicity was determined against COLO 320 human colon tumor cell line using BACTEC screen; assay type: functional, cell-based
SF-268 = assay: In vitro cytotoxicity was determined against SF-268 human CNS tumor cell line using NCI screen; assay type: functional, cell-based
Malme-3M = assay: In vitro cytotoxicity was determined against MALME-3M human melanoma cell line using NCI screen; assay type: functional, cell-based
SF-539 = assay: In vitro cytotoxicity was determined against SF-539 human CNS tumor cell line using NCI screen; assay type: functional, cell-based
LOX IMVI = assay: In vitro cytotoxicity was determined against LOX human melanoma cell line using NCI screen; assay type: functional, cell-based
HCT-116 = assay: In vitro cytotoxicity was determined against COLO 320 DM,HCT-15, COLO-205, HCT116 HCC 2998, KM20L2, KM12 human colon tumor cell line using NCI screen; assay type: functional, cell-based
HOP-62 = assay: In vitro cytotoxicity was determined against HOP-62 human non-small cell lung carcinoma cell line using NCI screen; assay type: functional, cell-based
UO-31 = assay: In vitro cytotoxicity was determined against UO-31 human renal tumor cell line using NCI screen; assay type: functional, cell-based
HOP-18 = assay: In vitro cytotoxicity was determined against HOP-18 human non-small cell lung carcinoma cell line using NCI screen; assay type: functional, cell-based
A498 = assay: In vitro cytotoxicity was determined against A 498 human renal tumor cell line using NCI screen; assay type: functional, cell-based
SK-MEL-5 = assay: In vitro cytotoxicity was determined against SK-MEL-5 human melanoma cell line using NCI screen; assay type: functional, cell-based
COLO 205 = assay: In vitro cytotoxicity was determined against COLO-205 human colon tumor cell line using NCI screen; assay type: functional, cell-based
HCC 2998 = assay: In vitro cytotoxicity was determined against HCC 2998 human colon tumor cell line using NCI screen; assay type: functional, cell-based
KM-20L2 = assay: In vitro cytotoxicity was determined against KM20L2 human colon tumor cell line using NCI screen; assay type: functional, cell-based
OVCAR-5 = assay: In vitro cytotoxicity was determined against OVCAR5 human ovarian cell line using NCI screen; assay type: functional, cell-based
Homo sapiens [5] = species on record: Homo sapiens; assay: In vitro cytotoxicity was determined against CALU 3 human non-small cell lung carcinoma cell line using BACTEC screen; assay type: functional
MCF7 = assay: In vitro cytotoxicity was determined against MCF-7M human breast tumor cell line using BACTEC screen; assay type: functional, cell-based
CCRF-SB = assay: In vitro cytotoxicity was determined against CCRF-SB human leukemia cell line using NCI screen; assay type: functional, cell-based
SF-295 = assay: In vitro cytotoxicity was determined against SF-295, U251, SNB19 human CNS tumor cell line using NCI screen; assay type: functional, cell-based
HT-29 = assay: In vitro cytotoxicity was determined against HT-29 human colon tumor cell line using BACTEC screen; assay type: functional, cell-based
SK-MEL-28 = assay: In vitro cytotoxicity was determined against SK-MEL-28 human melanoma cell line using NCI screen; assay type: functional, cell-based
HOP-19 = assay: In vitro cytotoxicity was determined against HOP-19 human non-small cell lung carcinoma cell line using NCI screen; assay type: functional, cell-based
KM12 = assay: In vitro cytotoxicity was determined against KM12 human colon tumor cell line using NCI screen; assay type: functional, cell-based
Hs-578T = assay: In vitro cytotoxicity was determined against Hs 578.T human breast tumor cell line using BACTEC screen; assay type: functional, cell-based
NCI-H23 = assay: In vitro cytotoxicity was determined against H23 human non-small cell lung carcinoma cell line using NCI screen; assay type: functional, cell-based
A2780 = assay: In vitro cytotoxicity was determined against A2780 human ovarian cell line using NCI screen; assay type: functional, cell-based
UACC-257 = assay: In vitro cytotoxicity was determined against UACC-257 human melanoma cell line using NCI screen; assay type: functional, cell-based
COLO 320 [6] = assay: In vitro cytotoxicity was determined against COLO 320 DM human colon tumor cell line using NCI screen; assay type: functional, cell-based
SNB-19 = assay: In vitro cytotoxicity was determined against SNB19 human CNS tumor cell line using NCI screen; assay type: functional, cell-based
HCT-15 = assay: In vitro cytotoxicity was determined against HCT-15 human colon tumor cell line using NCI screen; assay type: functional, cell-based
TE-671 = assay: In vitro cytotoxicity was determined against TE671 human CNS tumor cell line using NCI screen; assay type: functional, cell-based
IGROV-1 = assay: In vitro cytotoxicity was determined against IGROVI human ovarian cell line using NCI screen; assay type: functional, cell-based
M19-MEL = assay: In vitro cytotoxicity was determined against M19-MEL human melanoma cell line using NCI screen; assay type: functional, cell-based
MOLT-4 = assay: In vitro cytotoxicity was determined against MOLT-4 human leukemia cell line using NCI screen; assay type: functional, cell-based
SN12C [7] = assay: (§2) In vitro cytotoxicity was determined against SN12 KI human renal tumor cell line using NCI screen; assay type: functional, cell-based
CCRF-CEM [8] = assay: In vitro cytotoxicity was determined against CCRF-CEM human leukemia cell line using NCI screen; assay type: functional, cell-based
UACC-62 = assay: In vitro cytotoxicity was determined against UACC-62 human melanoma cell line using NCI screen; assay type: functional, cell-based
SK-MEL-2 = assay: In vitro cytotoxicity was determined against SK-MEL-2 human melanoma cell line using NCI screen; assay type: functional, cell-based
NCI-H460 = assay: In vitro cytotoxicity was determined against H460 human non-small cell lung carcinoma cell line using NCI screen; assay type: functional, cell-based
RPMI-8226 = assay: In vitro cytotoxicity was determined against RPMI 8226 human leukemia cell line using NCI screen; assay type: functional, cell-based
SN12C [9] = assay: as §2; assay type: functional, cell-based; remark: listed apart in the source
SK-MES-1 = assay: In vitro cytotoxicity was determined against SKMES human non-small cell lung carcinoma cell line using BACTEC screen; assay type: functional, cell-based
SNB-78 = assay: In vitro cytotoxicity was determined against SNB78 human CNS tumor cell line using NCI screen; assay type: functional, cell-based
U-251 = assay: In vitro cytotoxicity was determined against U251 human CNS tumor cell line using NCI screen; assay type: functional, cell-based
Homo sapiens [10] = species on record: Homo sapiens; assay: In vitro cytotoxicity was determined against SKLU human non-small cell lung carcinoma cell line using BACTEC screen; assay type: functional
SK-OV-3 = assay: In vitro cytotoxicity was determined against SKOV-3 human ovarian cell line using NCI screen; assay type: functional, cell-based

SMILES: COc1ccc([Se](=O)(=O)CCCl)cc1
IC50 (L1210): 0.36 µM
half-life [1]: 9.25 h
k' [2]: 0.00125 min⁻¹
IC50 (CCRF-CEM [3]): 0.14 µM

IC50 (L1210): 2.3 µM
half-life [1]: > 96 h
k' [2]: < 0.00012 min⁻¹
IC50 (CCRF-CEM [3]): 2.25 µM
SMILES: O=S(=O)(CCCl)c1ccccc1

SMILES: CS(=O)(=O)OCCC[Se](=O)(=O)c1ccccc1
IC50 (L1210): 1.2 µM
half-life [1]: 9.55 h
k' [2]: 0.00121 min⁻¹
IC50 (CCRF-CEM [3]): 0.9 µM

SMILES: CS(=O)(=O)CS(=O)(=O)OCCCl
IC50 (L1210): 3 µM
half-life [1]: 9.4 h
k' [2]: 0.00123 min⁻¹

SMILES: O=[Se](=O)(CCCl)c1ccccc1
IC50 (OM-1): > 4 µM
IC50 (K562): 0.45 µM
IC50 (COLO 320 [4]): 1.2 µM
IC50 (SF-268): 6 µM
IC50 (Malme-3M): 3.7 µM
IC50 (SF-539): 6 µM
IC50 (LOX IMVI): 3.7 µM
IC50 (HCT-116): 2.3 µM
IC50 (HOP-62): 4.3 µM
IC50 (UO-31): 4.6 µM
IC50 (HOP-18): 4.3 µM
IC50 (A498): 4.6 µM
IC50 (SK-MEL-5): 3.7 µM
IC50 (COLO 205): 2.3 µM
IC50 (HCC 2998): 2.3 µM
IC50 (KM-20L2): 2.3 µM
IC50 (OVCAR-5): 7.8 µM
IC50 (Homo sapiens [5]): 2.2 µM
IC50 (MCF7): > 4 µM
IC50 (CCRF-SB): 0.45 µM
IC50 (SF-295): 6 µM
IC50 (HT-29): 1.9 µM
IC50 (SK-MEL-28): 3.7 µM
IC50 (L1210): 0.55 µM
IC50 (HOP-19): 4.3 µM
half-life [1]: 8.37 h
IC50 (KM12): 2.3 µM
IC50 (Hs-578T): 0.9 µM
IC50 (NCI-H23): 4.3 µM
IC50 (A2780): 7.8 µM
IC50 (UACC-257): 3.7 µM
IC50 (COLO 320 [6]): 2.3 µM
IC50 (SNB-19): 6 µM
IC50 (HCT-15): 2.3 µM
IC50 (TE-671): 6 µM
IC50 (IGROV-1): 7.8 µM
IC50 (M19-MEL): 3.7 µM
IC50 (MOLT-4): 0.45 µM
k' [2]: 0.00138 min⁻¹
IC50 (SN12C [7]): 4.6 µM
IC50 (CCRF-CEM [8]): 0.45 µM
IC50 (UACC-62): 3.7 µM
IC50 (SK-MEL-2): 3.7 µM
IC50 (NCI-H460): 4.3 µM
IC50 (RPMI-8226): 0.45 µM
IC50 (SN12C [9]): 4.6 µM
IC50 (SK-MES-1): 0.15 µM
IC50 (SNB-78): 6 µM
IC50 (U-251): 6 µM
IC50 (CCRF-CEM [3]): 0.15 µM
IC50 (Homo sapiens [10]): 0.06 µM
IC50 (SK-OV-3): 7.8 µM

SMILES: O=[N+]([O-])c1ccc([Se](=O)(=O)CCCl)cc1
IC50 (L1210): 0.9 µM
half-life [1]: 1.08 h
k' [2]: 0.0104 min⁻¹
IC50 (CCRF-CEM [3]): 0.4 µM

SMILES: ClCC[Se]CCCl
half-life [1]: 0.004 h

SMILES: O=[Se](O)c1ccccc1 [BENZENE SELENOIC ACID]
IC50 (L1210): 3 µM

SMILES: O=C(O)CCCc1ccc(N(CCCl)CCCl)cc1 [CHLORAMBUCIL]
half-life [1]: 7.75 h
k' [2]: 0.00149 min⁻¹

SMILES: ClCC[Se]c1ccccc1
half-life [1]: 0.031 h

SMILES: CC[Se](=O)(=O)c1ccccc1
IC50 (L1210): 5 µM
half-life [1]: 4.67 h
k' [2]: 0.00248 min⁻¹
IC50 (CCRF-CEM [3]): 10 µM
